Measurements reported in ChEMBL document CHEMBL1158577, “Role of hydrophobic substituents on the terminal nitrogen of histamine in receptor binding and agonist activity: development of an orally active histamine type 3 receptor agonist and evaluation of its antistress activity in mice” (J Med Chem, 2010).
Calls of active or inactive are those of the source. The rule behind the calls is not given here.

Key:
Histamine H3 receptor [1] = target: T1, Histamine H3 receptor (Homo sapiens, UniProt Q9Y5N1); experiment: Agonist activity at human recombinant histamine H3 receptor expressed in CHO cells assessed as [35S]GTPgammaS binding at 10 nM after 1 hr by liquid scintillation counting relative to (R)-alpha-methylhistamine; format: functional, cell-based
Method in brief: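 CHO cells stably expressing human H3R. Agonist response is given as a percent of the response to the reference H3R agonist. Results are mean ± SEM, n = 3.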

Histamine H3 receptor [2] = target: T1, Histamine H3 receptor; experiment: Displacement of [3H[N-alpha-methylhistamine form human recombinant histamine H3 receptor expressed in CHO cells after 1 hr by liquid scintillation counting; format: cell-based
Method in brief: (§1)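 Used CHO cells stably expressing the human H3R for both affinity (pKi) and functional agonist measurements. Each value is the mean ± SEM of n = 3.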

Histamine H3 receptor [3] = target: T1, Histamine H3 receptor; experiment: Agonist activity at human recombinant histamine H3 receptor expressed in CHO cells assessed as [35S]GTPgammaS binding after 1 hr by liquid scintillation counting; format: functional, cell-based; method in brief: as §1
Mus musculus [4] = experiment: In-vivo agonist activity at histamine H3 receptor in ddY mouse assessed as N-tele-methylhistamine level per gram of brain at 1 mg/kg, po by gas chromatography (RVb = 315 +/- 20 ng); format: functional, organism-based; parameters: dose 1 mg/kg
[5] = Total clearance in Wistar rat at 2 mg/kg, iv after 6 hrs by LC-MS/MS analysis; format: ADME, organism-based; parameters: dose 2 mg/kg, route intravenous; details: in vivo
Method in brief: (§2)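 Rats received 2 mg/kg iv, with n = 2. Total clearance (L/h/kg), steady-state volume of distribution (L/kg) and half-life (h) were derived.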

[6] = target: T2, 5-hydroxytryptamine receptor 3A (Homo sapiens, UniProt P46098); experiment: Inhibition of 5HT3 receptor
T2 sequence (P46098 whole entry): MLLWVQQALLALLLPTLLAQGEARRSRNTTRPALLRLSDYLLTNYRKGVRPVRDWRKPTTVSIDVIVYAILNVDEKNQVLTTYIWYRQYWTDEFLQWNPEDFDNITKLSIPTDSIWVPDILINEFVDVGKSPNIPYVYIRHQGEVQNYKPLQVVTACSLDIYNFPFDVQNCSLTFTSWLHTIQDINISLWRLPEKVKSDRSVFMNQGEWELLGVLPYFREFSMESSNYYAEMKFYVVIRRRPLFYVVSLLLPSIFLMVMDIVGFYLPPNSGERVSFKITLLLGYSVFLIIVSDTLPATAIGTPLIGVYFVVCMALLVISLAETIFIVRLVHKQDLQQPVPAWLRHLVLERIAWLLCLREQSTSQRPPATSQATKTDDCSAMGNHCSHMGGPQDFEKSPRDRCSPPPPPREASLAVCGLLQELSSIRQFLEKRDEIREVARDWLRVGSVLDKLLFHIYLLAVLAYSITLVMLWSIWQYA

Cytochrome P450 1A2 = target: T3, Cytochrome P450 1A2 (Homo sapiens, UniProt P05177); experiment: Inhibition of human CYP1A2 expressed in insect cell microsome after 15 mins by fluorescence assay; format: ADME, microsomes
T3 sequence (P05177 whole entry): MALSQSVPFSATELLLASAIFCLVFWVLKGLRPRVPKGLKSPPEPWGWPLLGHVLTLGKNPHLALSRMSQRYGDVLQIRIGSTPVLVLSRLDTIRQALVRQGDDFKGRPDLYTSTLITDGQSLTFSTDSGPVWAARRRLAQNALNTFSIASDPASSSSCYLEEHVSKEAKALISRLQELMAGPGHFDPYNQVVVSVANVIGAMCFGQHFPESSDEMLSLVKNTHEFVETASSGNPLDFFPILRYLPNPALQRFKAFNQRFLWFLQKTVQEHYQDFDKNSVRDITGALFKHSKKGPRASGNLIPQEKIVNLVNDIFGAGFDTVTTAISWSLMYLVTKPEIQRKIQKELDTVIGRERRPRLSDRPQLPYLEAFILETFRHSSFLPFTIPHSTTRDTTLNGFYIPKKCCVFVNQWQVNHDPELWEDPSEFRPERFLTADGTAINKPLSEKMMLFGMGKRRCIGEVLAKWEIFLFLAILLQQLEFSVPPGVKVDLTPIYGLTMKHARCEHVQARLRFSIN

Mus musculus [7] = experiment: Antistress activity against isolation-induced aggressive behavior in ICR mouse assessed as duration of attacks to intruder mouse at 30 mg/kg, po measured for 10 mins by resident-intruder test (RVb = 54.5 +/- 6.7 sec); format: functional
[8] = target: Beta-1 adrenergic receptor (Homo sapiens, UniProt P08588); experiment: Inhibition of beta-1 adrenergic receptor
[9] = target: T4, 5-hydroxytryptamine receptor 1A (Homo sapiens, UniProt P08908); experiment: Inhibition of 5HT1A receptor
T4 sequence (P08908 whole entry): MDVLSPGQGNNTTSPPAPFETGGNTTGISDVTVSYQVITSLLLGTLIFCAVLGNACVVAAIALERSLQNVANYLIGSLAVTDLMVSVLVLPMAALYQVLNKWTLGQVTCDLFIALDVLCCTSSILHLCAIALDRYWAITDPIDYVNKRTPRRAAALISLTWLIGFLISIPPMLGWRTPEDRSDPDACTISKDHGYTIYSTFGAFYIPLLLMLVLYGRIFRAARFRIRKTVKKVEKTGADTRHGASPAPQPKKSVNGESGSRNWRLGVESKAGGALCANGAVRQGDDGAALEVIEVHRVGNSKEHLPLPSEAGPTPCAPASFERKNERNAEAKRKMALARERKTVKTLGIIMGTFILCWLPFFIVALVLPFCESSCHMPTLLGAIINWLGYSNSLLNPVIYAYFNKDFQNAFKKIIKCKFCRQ

[10] = target: 5-hydroxytryptamine receptor 2A (Homo sapiens, UniProt P28223); experiment: Inhibition of 5HT2A receptor
[11] = Metabolic stability in rat liver S9 fraction assessed as […] after 60 mins by HPLC analysis; format: ADME, subcellular; details: s9, 1 h
Method in brief: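 Rat S9 metabolic activity was expressed as pmol/min/mg protein, reported as mean ± SEM with n = 3.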

Mus musculus [12] = experiment: Antistress activity against isolation-induced aggressive behavior in ICR mouse assessed as duration of attacks to intruder mouse at 3 mg/kg, po measured for 10 mins by resident-intruder test (RVb = 54.5 +/- 6.7 sec); format: functional
Cytochrome P450 2D6 = Cytochrome P450 2D6 (Homo sapiens, UniProt P10635); experiment: Inhibition of human CYP2D6 expressed in insect cell microsome after 30 mins by fluorescence assay; format: ADME, microsomes
Cytochrome P450 3A4 = Cytochrome P450 3A4 (Homo sapiens, UniProt P08684); experiment: Inhibition of human CYP3A4 expressed in insect cell microsome after 30 mins by fluorescence assay; format: ADME, microsomes
[13] = Ratio of drug level in brain to plasma in Wistar rat at 5 mg/kg, po after 1 hr; format: ADME, organism-based; parameters: dose 5 mg/kg, route oral; details: brain and plasma, read-out: BPR
Method in brief: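 Brain/plasma concentration ratio was determined in rats 1 h after administration, with n = 2.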

Histamine H2 receptor = Histamine H2 receptor (Homo sapiens, UniProt P25021); experiment: Inhibition of histamine H2 receptor
[14] = Half life in Wistar rat at 2 mg/kg, iv after 6 hrs by LC-MS/MS analysis; format: ADME, organism-based; parameters: dose 2 mg/kg, route intravenous; details: in vivo; method in brief: as §2
[15] = Oral bioavailability in Wistar rat at 5 mg/kg after 24 hrs by LC-MS/MS analysis; format: ADME, organism-based; details: in vivo
Method in brief: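 In rat, an oral dose of 5 mg/kg (n = 2) was used to determine AUC0-inf and bioavailability (%).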

[16] = target: Beta-2 adrenergic receptor (Homo sapiens, UniProt P07550); experiment: Inhibition of beta2 adrenergic receptor
[17] = target: T5, Muscarinic acetylcholine receptor M1 (Homo sapiens, UniProt P11229); experiment: Inhibition of muscarinic M1 receptor
T5 sequence (P11229 whole entry): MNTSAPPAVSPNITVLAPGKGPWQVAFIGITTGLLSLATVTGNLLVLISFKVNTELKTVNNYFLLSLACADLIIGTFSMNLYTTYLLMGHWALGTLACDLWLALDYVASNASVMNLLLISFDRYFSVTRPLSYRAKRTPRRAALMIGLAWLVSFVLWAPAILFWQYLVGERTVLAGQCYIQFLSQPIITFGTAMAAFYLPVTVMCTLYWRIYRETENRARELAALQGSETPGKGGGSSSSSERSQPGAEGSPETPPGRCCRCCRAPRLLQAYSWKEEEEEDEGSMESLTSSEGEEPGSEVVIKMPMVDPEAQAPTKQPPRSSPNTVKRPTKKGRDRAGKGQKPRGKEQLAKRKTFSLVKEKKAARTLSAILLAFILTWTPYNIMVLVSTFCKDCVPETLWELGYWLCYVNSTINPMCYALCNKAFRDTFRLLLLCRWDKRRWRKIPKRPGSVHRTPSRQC

D(3) dopamine receptor = D(3) dopamine receptor (Homo sapiens, UniProt P35462); experiment: Inhibition of dopamine D3 receptor
Histamine H1 receptor = Histamine H1 receptor (Homo sapiens, UniProt P35367); experiment: Inhibition of histamine H1 receptor
[18] = Inhibition of alpha1 adrenergic receptor
[19] = target: Muscarinic acetylcholine receptor M3 (Homo sapiens, UniProt P20309); experiment: Inhibition of muscarinic M3 receptor
D(1A) dopamine receptor = D(1A) dopamine receptor (Homo sapiens, UniProt P21728); experiment: Inhibition of dopamine D1 receptor
Histamine H4 receptor = Histamine H4 receptor (Homo sapiens, UniProt Q9H3N8); experiment: Inhibition of human recombinant histamine H4 receptor expressed in CHO cells; format: cell-based
Mus musculus [20] = experiment: In-vivo agonist activity at histamine H3 receptor in ddY mouse assessed as N-tele-methylhistamine level per gram of brain at 30 mg/kg, po by gas chromatography (RVb = 315 +/- 20 ng); format: functional, organism-based; parameters: dose 30 mg/kg
Mus musculus [21] = experiment: In-vivo agonist activity at histamine H3 receptor in ddY mouse assessed as N-tele-methylhistamine level per gram of brain at 5 mg/kg, po by gas chromatography (RVb = 315 +/- 20 ng); format: functional, organism-based; parameters: dose 5 mg/kg
D(2) dopamine receptor = D(2) dopamine receptor (Homo sapiens, UniProt P14416); experiment: Inhibition of dopamine D2 receptor
[22] = Volume of distribution at steady state in Wistar rat at 2 mg/kg, iv after 6 hrs by LC-MS/MS analysis; format: ADME, organism-based; parameters: dose 2 mg/kg, route intravenous; details: in vivo, read-out: Vdss; method in brief: as §2
Cytochrome P450 2C19 = Cytochrome P450 2C19 (Homo sapiens, UniProt P33261); experiment: Inhibition of human CYP2C19 expressed in insect cell microsome after 30 mins by fluorescence assay; format: ADME, microsomes
Sequence of Cytochrome P450 2C19 (P33261 whole entry): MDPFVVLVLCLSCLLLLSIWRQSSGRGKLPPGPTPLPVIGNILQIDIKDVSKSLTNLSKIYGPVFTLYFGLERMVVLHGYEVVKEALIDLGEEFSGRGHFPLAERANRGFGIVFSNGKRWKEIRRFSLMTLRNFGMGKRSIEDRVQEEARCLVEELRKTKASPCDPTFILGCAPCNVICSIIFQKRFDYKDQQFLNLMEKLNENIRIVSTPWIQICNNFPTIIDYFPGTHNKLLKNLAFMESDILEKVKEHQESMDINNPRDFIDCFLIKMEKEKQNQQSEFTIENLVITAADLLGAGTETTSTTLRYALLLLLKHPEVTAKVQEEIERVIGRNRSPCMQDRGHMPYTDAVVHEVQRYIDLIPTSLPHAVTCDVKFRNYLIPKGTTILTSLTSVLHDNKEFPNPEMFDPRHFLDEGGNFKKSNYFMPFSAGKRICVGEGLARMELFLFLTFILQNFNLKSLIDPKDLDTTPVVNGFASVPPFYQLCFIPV

T1 sequence (Q9Y5N1 whole entry): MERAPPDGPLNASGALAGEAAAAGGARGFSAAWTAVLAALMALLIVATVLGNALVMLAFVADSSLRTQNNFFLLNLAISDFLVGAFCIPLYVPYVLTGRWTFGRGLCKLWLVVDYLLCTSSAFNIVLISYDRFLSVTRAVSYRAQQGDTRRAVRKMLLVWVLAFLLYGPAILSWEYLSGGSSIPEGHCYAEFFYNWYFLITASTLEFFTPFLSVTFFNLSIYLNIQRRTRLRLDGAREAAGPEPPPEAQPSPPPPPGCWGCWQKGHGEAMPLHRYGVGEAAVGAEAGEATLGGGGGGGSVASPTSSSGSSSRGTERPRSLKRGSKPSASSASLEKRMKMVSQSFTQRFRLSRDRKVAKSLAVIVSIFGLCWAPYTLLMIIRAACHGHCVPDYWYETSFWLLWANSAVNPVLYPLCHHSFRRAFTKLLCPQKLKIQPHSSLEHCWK
Sequence of Beta-1 adrenergic receptor (P08588 whole entry): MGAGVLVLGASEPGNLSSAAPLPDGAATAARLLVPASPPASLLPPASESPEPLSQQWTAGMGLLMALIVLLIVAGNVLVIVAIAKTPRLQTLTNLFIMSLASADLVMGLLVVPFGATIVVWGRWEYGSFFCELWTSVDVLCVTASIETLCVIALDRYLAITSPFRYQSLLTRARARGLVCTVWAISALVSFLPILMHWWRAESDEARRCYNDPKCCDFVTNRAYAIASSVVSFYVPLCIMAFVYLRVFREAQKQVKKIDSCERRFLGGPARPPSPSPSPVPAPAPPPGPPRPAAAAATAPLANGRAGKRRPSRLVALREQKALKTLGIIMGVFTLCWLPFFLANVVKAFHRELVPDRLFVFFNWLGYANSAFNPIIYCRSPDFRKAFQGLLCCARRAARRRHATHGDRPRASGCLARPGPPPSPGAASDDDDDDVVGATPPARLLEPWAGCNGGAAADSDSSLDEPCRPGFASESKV
Sequence of Cytochrome P450 2D6 (P10635 whole entry): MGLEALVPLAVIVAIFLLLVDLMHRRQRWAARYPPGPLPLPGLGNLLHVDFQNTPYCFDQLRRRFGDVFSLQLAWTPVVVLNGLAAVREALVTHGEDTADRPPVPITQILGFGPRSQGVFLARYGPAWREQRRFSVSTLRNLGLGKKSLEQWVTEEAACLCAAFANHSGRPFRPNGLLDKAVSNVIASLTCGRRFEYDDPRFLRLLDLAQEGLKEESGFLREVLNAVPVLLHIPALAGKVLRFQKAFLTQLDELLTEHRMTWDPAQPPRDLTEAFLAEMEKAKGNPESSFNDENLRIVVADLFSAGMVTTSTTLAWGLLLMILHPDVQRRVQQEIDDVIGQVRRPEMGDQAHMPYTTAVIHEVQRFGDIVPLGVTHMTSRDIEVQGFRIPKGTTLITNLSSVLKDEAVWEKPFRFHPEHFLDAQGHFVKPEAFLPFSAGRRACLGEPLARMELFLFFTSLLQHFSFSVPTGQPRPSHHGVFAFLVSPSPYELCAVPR
Sequence of Cytochrome P450 3A4 (P08684 whole entry): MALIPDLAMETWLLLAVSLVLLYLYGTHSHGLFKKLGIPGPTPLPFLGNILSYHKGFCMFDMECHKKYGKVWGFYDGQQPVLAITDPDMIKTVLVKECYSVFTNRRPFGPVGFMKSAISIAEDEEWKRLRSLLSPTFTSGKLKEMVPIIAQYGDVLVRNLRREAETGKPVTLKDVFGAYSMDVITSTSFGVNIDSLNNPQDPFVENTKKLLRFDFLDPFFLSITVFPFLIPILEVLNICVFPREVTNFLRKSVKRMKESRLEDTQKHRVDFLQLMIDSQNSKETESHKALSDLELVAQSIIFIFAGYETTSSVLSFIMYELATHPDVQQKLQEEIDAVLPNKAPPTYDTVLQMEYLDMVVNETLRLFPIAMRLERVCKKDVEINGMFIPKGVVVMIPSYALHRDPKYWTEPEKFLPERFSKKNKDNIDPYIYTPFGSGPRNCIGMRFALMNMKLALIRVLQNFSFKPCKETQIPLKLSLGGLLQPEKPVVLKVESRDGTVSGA
Sequence of Histamine H1 receptor (P35367 whole entry): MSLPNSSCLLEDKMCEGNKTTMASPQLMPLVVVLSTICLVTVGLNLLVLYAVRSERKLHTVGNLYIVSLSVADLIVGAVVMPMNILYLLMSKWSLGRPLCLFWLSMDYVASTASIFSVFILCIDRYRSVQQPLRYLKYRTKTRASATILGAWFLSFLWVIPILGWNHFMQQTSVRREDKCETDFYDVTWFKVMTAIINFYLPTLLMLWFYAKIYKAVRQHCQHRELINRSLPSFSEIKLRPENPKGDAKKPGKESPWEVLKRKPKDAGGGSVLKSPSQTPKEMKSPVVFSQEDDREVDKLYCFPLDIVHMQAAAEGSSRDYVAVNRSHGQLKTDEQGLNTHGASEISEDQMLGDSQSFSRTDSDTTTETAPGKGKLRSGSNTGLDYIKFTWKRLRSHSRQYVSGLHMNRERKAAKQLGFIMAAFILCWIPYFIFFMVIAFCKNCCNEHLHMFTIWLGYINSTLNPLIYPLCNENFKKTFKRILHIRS
Sequence of Muscarinic acetylcholine receptor M3 (P20309 whole entry): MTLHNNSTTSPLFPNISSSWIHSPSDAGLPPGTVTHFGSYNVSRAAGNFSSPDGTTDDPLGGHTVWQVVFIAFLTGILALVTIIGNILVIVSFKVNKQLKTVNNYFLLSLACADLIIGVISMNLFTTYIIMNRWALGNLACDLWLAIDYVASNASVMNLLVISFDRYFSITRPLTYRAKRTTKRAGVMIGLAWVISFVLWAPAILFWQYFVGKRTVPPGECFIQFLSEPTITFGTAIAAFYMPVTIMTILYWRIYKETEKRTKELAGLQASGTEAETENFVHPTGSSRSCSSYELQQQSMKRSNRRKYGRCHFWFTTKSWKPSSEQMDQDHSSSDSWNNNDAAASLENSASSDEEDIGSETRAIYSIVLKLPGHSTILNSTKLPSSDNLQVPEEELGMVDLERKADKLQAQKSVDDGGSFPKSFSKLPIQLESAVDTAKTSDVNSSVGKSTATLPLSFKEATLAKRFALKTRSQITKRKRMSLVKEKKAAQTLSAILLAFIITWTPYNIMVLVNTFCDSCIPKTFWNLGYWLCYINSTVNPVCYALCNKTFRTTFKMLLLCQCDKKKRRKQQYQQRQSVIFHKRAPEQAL
Sequence of Histamine H2 receptor (P25021 whole entry): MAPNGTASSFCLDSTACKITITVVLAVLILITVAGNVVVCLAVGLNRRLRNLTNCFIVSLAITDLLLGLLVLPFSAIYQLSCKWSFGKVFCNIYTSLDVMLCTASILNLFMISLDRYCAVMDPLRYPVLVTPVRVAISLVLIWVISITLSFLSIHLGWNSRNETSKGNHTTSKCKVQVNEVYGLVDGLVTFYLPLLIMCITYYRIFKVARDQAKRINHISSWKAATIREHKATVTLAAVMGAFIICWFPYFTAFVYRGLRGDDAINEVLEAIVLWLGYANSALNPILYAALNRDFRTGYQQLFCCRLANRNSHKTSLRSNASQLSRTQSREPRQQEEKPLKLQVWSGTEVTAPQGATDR
Sequence of Beta-2 adrenergic receptor (P07550 whole entry): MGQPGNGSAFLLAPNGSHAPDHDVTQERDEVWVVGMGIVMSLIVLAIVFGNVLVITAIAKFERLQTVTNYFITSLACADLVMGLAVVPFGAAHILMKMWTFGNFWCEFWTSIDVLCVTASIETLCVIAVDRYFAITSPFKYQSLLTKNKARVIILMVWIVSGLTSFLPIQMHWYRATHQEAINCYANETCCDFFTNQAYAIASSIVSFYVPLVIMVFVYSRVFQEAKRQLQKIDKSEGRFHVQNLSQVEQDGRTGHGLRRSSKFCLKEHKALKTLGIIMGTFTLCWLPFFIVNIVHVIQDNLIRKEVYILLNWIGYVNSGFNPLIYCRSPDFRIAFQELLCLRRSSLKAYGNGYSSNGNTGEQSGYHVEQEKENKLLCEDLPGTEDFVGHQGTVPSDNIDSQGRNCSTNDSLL
Sequence of 5-hydroxytryptamine receptor 2A (P28223 whole entry): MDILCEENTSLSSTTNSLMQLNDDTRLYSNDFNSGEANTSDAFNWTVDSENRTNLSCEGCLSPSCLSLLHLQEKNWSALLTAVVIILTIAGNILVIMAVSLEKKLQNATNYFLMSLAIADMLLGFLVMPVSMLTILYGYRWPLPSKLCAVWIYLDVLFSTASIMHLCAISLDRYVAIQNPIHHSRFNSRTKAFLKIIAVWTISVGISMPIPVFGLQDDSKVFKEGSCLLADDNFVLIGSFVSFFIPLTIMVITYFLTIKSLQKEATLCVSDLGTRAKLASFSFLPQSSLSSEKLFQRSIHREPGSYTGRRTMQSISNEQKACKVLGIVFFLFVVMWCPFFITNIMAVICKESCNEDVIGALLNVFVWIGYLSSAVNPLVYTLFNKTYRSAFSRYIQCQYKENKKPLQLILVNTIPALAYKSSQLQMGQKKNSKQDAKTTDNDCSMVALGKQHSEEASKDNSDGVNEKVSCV

CC(C)(C)c1ccc(NCCc2c[nH]cn2)cc1
Activity (Histamine H3 receptor [1]): 70%

FC(F)(F)c1ccc(NCCc2c[nH]cn2)cc1
Ki (Histamine H3 receptor [2]): 1.1 nM
Activity (Histamine H3 receptor [1]): 56%
EC50 (Histamine H3 receptor [3]; read-out: EC50): 19 nM

N=C(N)SCCc1cnc[nH]1 [IMETIT]
Ki (Histamine H3 receptor [2]): 0.57 nM
EC50 (Histamine H3 receptor [3]; read-out: EC50): 2.4 nM

CC(C)(C)c1cccc(NCCc2c[nH]cn2)c1
Ki (Histamine H3 receptor [2]): 2.2 nM
Activity (Histamine H3 receptor [1]): 48%
EC50 (Histamine H3 receptor [3]; read-out: EC50): 4.6 nM

COc1ccc(NCCc2c[nH]cn2)cc1
Ki (Histamine H3 receptor [2]): 24 nM
Activity (Histamine H3 receptor [1]): 56%
EC50 (Histamine H3 receptor [3]; read-out: EC50): 65 nM

c1nc(CCNc2ccc(C3CCCCC3)cc2)c[nH]1
Activity (Histamine H3 receptor [1]): inactive
EC50 (Histamine H3 receptor [3]; cho): Not Active

CC(C)(C)c1ccc(SCCc2c[nH]cn2)cc1
Nτ-methylhistamine level (Mus musculus [4]): 298 ng/g
clearance [5]: 46.7 mL/min/kg
Ki [6]: > 1000 nM
IC50 (Cytochrome P450 1A2): 680 nM
Time (Mus musculus [7]): 16.3 s
Ki [8]: > 1000 nM
Ki [9]: > 1000 nM
Ki (Histamine H3 receptor [2]): 0.17 nM
Ki [10]: > 1000 nM
Activity (Histamine H3 receptor [1]): 77%
Stability [11]: 13 pmol/min
Time (Mus musculus [12]): 42.9 s
IC50 (Cytochrome P450 2D6): 680 nM
IC50 (Cytochrome P450 3A4): 470 nM
Kp at 1 h [13]: 6
Ki (Histamine H2 receptor): > 1000 nM
half-life [14]: 1 h
bioavailability [15]: 53.5%
Ki [16]: > 1000 nM
Ki [17]: > 1000 nM
Ki (D(3) dopamine receptor): > 1000 nM
Ki (Histamine H1 receptor): > 1000 nM
Ki [18]: > 1000 nM
Ki [19]: > 1000 nM
EC50 (Histamine H3 receptor [3]; read-out: EC50): 0.75 nM
Ki (D(1A) dopamine receptor): > 1000 nM
Ki (Histamine H4 receptor): 1.1 nM
Nτ-methylhistamine level (Mus musculus [20]): 96 ng/g
Nτ-methylhistamine level (Mus musculus [21]): 92 ng/g
Ki (D(2) dopamine receptor): > 1000 nM
Vd [22]: 3.4 L/kg
IC50 (Cytochrome P450 2C19): 8.5 nM

N=C(N)SCCc1c[nH]cn1
Nτ-methylhistamine level (Mus musculus [4]): 239 ng/g
Activity (Histamine H3 receptor [1]): 91%
Nτ-methylhistamine level (Mus musculus [20]): 98 ng/g
Nτ-methylhistamine level (Mus musculus [21]): 133 ng/g

Cc1ccc(NCCc2cnc[nH]2)cc1
Ki (Histamine H3 receptor [2]): 14 nM
EC50 (Histamine H3 receptor [3]; read-out: EC50): 88 nM
